In experiment [1] the target is Sodium channel protein type 9 subunit alpha (Homo sapiens, UniProt Q15858). Briefly: Inhibition of human Nav1.7 expressed in HEK293 cells assessed as inward peak current by ion-works quattro patch clamp electrophysiology method. The class given is cell-based. For orientation: In patch-clamp work, channel activity is measured electrically.
For experiment [2], the target named is Sodium channel protein type 5 subunit alpha (Homo sapiens, UniProt Q14524). Briefly: Inhibition of human Nav1.5 expressed in HEK293 cells assessed as inward peak current by ion-works quattro patch clamp electrophysiology method. Type of experiment: cell-based. The method in brief: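 Stable HEK293 line expressing human NaV1.5, recorded by population patch clamp on the IonWorks Quattro.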

pIC50: −log10 of the molar value. Positions of bridges follow the written chain, without caps; N, C: chain ends. Non-standard residues stand in square brackets, D forms with d. Residues, ends and D or L forms follow the SMILES beside them. 1Nal = N[C@@H](Cc1cccc2ccccc12)C(=O)O Bounds are passed on as bounds.

Sodium channel protein type 9 subunit alpha, sequence (Q15858 whole entry): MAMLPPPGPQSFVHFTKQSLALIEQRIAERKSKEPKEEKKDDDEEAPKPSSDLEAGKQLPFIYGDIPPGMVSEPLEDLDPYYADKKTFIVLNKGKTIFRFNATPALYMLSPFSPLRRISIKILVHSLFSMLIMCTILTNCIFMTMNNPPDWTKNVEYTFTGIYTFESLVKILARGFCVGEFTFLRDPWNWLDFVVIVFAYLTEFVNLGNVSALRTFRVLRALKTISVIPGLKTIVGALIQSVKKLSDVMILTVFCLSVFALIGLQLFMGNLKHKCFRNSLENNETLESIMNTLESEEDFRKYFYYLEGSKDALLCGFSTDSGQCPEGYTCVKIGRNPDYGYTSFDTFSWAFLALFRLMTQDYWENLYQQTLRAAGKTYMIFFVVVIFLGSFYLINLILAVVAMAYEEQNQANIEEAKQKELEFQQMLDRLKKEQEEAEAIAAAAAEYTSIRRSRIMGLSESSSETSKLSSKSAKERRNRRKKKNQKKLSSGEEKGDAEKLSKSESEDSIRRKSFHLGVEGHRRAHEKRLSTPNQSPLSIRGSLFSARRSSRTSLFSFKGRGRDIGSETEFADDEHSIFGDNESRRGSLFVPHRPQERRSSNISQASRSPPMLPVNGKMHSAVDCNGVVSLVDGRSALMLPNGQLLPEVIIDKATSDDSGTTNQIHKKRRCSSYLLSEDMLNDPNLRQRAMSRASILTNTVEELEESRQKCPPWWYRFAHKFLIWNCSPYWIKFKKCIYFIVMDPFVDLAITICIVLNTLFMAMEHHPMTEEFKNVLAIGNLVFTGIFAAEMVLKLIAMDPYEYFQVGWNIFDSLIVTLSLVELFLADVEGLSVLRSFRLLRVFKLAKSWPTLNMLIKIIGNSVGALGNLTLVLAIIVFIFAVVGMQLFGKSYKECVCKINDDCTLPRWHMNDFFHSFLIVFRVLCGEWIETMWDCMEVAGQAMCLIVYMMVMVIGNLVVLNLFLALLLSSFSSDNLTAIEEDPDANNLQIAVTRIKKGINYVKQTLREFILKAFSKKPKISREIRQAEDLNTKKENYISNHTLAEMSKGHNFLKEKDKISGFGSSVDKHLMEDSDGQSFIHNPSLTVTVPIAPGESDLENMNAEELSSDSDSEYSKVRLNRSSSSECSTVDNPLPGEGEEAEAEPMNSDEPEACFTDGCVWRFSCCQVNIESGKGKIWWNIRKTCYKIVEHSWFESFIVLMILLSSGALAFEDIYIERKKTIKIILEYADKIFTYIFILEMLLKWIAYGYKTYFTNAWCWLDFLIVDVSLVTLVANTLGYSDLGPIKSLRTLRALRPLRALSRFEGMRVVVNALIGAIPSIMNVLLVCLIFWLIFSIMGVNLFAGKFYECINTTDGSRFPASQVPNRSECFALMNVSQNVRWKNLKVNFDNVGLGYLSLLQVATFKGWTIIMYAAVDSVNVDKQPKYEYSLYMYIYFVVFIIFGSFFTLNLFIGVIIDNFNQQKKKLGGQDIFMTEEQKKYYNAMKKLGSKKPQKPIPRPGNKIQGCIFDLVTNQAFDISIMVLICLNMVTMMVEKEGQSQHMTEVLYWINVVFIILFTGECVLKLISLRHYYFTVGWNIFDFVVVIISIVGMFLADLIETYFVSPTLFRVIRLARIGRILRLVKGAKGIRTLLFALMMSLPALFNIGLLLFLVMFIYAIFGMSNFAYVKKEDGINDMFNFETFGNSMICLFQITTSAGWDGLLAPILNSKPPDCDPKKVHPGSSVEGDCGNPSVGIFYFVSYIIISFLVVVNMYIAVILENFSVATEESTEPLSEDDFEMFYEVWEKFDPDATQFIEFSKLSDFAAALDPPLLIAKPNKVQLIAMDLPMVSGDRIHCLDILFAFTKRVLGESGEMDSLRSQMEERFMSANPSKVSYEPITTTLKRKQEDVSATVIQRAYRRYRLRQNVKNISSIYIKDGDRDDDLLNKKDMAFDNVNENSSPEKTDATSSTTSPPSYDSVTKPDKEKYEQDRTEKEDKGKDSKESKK
Sodium channel protein type 5 subunit alpha, sequence (Q14524 whole entry): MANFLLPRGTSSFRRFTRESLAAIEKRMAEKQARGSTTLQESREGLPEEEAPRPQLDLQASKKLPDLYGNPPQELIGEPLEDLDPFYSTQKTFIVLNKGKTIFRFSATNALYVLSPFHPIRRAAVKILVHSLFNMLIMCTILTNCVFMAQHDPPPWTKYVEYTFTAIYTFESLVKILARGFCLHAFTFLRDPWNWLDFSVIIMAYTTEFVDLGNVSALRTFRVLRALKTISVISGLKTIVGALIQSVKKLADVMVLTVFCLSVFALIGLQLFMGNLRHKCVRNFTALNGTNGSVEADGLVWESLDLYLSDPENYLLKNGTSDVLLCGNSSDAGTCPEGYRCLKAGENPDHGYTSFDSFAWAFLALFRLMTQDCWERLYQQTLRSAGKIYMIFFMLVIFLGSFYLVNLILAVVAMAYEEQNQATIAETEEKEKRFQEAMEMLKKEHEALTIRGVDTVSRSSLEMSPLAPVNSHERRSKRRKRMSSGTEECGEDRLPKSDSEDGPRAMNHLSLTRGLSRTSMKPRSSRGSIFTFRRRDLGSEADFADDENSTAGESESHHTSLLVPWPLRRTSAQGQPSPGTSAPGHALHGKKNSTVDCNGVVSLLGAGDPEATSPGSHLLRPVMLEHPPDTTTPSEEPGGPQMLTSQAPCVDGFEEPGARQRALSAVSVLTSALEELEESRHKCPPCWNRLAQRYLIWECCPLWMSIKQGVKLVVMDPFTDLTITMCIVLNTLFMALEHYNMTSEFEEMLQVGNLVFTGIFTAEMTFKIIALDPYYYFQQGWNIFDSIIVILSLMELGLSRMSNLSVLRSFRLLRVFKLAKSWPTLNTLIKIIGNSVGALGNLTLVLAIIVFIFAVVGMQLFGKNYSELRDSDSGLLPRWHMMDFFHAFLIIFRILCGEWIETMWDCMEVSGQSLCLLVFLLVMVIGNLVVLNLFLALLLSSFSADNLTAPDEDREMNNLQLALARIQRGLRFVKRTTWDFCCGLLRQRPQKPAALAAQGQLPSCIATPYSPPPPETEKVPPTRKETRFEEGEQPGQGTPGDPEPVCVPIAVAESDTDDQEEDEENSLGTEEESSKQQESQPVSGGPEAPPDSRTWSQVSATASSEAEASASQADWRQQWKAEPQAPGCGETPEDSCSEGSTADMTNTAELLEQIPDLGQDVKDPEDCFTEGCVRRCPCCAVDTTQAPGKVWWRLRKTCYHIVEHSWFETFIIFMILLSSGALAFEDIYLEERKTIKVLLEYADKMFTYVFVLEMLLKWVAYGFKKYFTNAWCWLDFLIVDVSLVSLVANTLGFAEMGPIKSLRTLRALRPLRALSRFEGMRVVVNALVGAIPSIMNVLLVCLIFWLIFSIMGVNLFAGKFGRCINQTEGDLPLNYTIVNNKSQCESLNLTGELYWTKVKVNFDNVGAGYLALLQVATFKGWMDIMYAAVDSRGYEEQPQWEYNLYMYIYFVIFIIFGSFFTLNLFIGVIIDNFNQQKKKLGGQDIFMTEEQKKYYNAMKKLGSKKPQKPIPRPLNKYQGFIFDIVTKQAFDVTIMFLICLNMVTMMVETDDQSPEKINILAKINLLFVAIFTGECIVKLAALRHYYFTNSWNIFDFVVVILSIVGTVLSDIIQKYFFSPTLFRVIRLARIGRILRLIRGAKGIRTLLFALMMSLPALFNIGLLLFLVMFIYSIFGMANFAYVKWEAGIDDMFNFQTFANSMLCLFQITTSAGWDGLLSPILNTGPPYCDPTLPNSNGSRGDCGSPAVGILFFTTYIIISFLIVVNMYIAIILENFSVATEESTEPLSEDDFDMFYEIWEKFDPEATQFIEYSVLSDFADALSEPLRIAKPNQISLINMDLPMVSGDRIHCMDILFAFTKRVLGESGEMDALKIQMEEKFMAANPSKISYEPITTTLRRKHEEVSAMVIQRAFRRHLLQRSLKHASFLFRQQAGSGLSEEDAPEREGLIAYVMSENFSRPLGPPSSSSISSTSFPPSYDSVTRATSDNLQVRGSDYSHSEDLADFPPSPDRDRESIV

As to `CC[C@H](C)[C@@H]1NC(=O)[C@@H]2CSSC[C@@H]3NC(=O)[C@H](C(C)C)NC(=O)[C@H](CC(C)C)NC(=O)[C@H](CC(N)=O)NC(=O)[C@@H]4CCCN4C(=O)[C@H](CCCNC(=N)N)NC(=O)[C@H](CSSC[C@H](NC(=O)[C@@H](N)CC(=O)O)C(=O)N[C@@H](CC(C)C)C(=O)NCC(=O)N[C@@H](Cc4ccccc4)C(=O)N[C@@H](CCSC)C(=O)N[C@@H](CCCNC(=N)N)C(=O)N[C@@H](CCCCN)C(=O)N2)NC(=O)[C@H](CSSC[C@@H](C(=O)N[C@@H](CCCCN)C(=O)N[C@@H](Cc2ccc(O)cc2)C(=O)N[C@H](C(=O)N[C@@H](Cc2ccccc2)C(N)=O)C(C)C)NC(=O)[C@H](Cc2c[nH]c4ccccc24)NC(=O)[C@H](CCCCN)NC(=O)[C@H](Cc2cnc[nH]2)NC(=O)[C@H]([C@@H](C)O)NC(=O)[C@H](CCCNC(=N)N)NC(=O)[C@H](CO)NC3=O)NC(=O)[C@H](CCCCN)NC(=O)[C@H](CC(=O)O)NC(=O)[C@H](CCCNC(=N)N)NC(=O)[C@H](CC(=O)O)NC(=O)[C@@H]2CCCN2C1=O` (H-DCLGFMRKCIPDRDKCCRPNLVCSRTHKWCKYVF-NH2; disulfide 2-17, 9-23, 16-30), the pIC50 was 6.85 in experiment [1] and less than 5.30 in experiment [2].

For `CC[C@H](C)[C@@H]1NC(=O)[C@@H]2CSSC[C@@H]3NC(=O)[C@H](C(C)C)NC(=O)[C@H](CC(C)C)NC(=O)[C@H](CC(N)=O)NC(=O)[C@@H]4CCCN4C(=O)[C@H](CCCNC(=N)N)NC(=O)[C@H](CSSC[C@H](NC(=O)[C@@H](N)CC(=O)O)C(=O)N[C@@H](CC(C)C)C(=O)NCC(=O)N[C@@H](Cc4ccccc4)C(=O)N[C@@H](CCSC)C(=O)N[C@@H](CCCNC(=N)N)C(=O)N[C@@H](CCCCN)C(=O)N2)NC(=O)[C@H](CSSC[C@@H](C(=O)N[C@@H](CCCCN)C(=O)N[C@@H](Cc2ccc(O)cc2)C(=O)N[C@H](C(=O)N[C@@H](Cc2ccccc2)C(N)=O)C(C)C)NC(=O)[C@H](Cc2c[nH]c4ccccc24)NC(=O)[C@H](CCCCN)NC(=O)[C@H](Cc2cnc[nH]2)NC(=O)[C@H]([C@@H](C)O)NC(=O)[C@H](CCCNC(=N)N)NC(=O)[C@H](CO)NC3=O)NC(=O)[C@H](CCCCN)NC(=O)[C@H](CC(=O)O)NC(=O)[C@H](Cc2c[nH]c3ccccc23)NC(=O)[C@H](CC(=O)O)NC(=O)[C@@H]2CCCN2C1=O` (H-DCLGFMRKCIPDWDKCCRPNLVCSRTHKWCKYVF-NH2; disulfide 2-17, 9-23, 16-30), the pIC50 in experiment [1] was 7.10; in experiment [2], less than 5.30.

`CC[C@H](C)[C@@H]1NC(=O)[C@@H]2CSSC[C@@H]3NC(=O)[C@H](C(C)C)NC(=O)[C@H](CC(C)C)NC(=O)[C@H](CC(N)=O)NC(=O)[C@@H]4CCCN4C(=O)[C@H](CCCNC(=N)N)NC(=O)[C@H](CSSC[C@H](NC(=O)[C@@H](N)CC(=O)O)C(=O)N[C@@H](CC(C)C)C(=O)NCC(=O)N[C@@H](Cc4ccccc4)C(=O)N[C@@H](CCSC)C(=O)N[C@@H](CCCNC(=N)N)C(=O)N[C@@H](CCCCN)C(=O)N2)NC(=O)[C@H](CSSC[C@@H](C(=O)N[C@@H](CCCCN)C(=O)N[C@@H](Cc2ccc(O)cc2)C(=O)N[C@H](C(=O)N[C@@H](Cc2ccccc2)C(N)=O)C(C)C)NC(=O)[C@H](Cc2c[nH]c4ccccc24)NC(=O)[C@H](CCCCN)NC(=O)[C@H](Cc2cnc[nH]2)NC(=O)[C@H]([C@@H](C)O)NC(=O)[C@H](CCCNC(=N)N)NC(=O)[C@H](CO)NC3=O)NC(=O)[C@H](CCCCN)NC(=O)[C@H](CC(=O)O)NC(=O)[C@H](CC(N)=O)NC(=O)[C@H](CCC(=O)O)NC(=O)[C@@H]2CCCN2C1=O` (H-DCLGFMRKCIPENDKCCRPNLVCSRTHKWCKYVF-NH2; disulfide 2-17, 9-23, 16-30): the pIC50 in experiment [1] was 6.55; in experiment [2], less than 5.30.

For the compound `CC[C@H](C)[C@@H]1NC(=O)[C@@H]2CSSC[C@@H]3NC(=O)[C@H](C(C)C)NC(=O)[C@H](CC(C)C)NC(=O)[C@H](CC(N)=O)NC(=O)[C@@H]4CCCN4C(=O)[C@H](CCCNC(=N)N)NC(=O)[C@H](CSSC[C@H](NC(=O)[C@@H](N)CC(=O)O)C(=O)N[C@@H](CC(C)C)C(=O)NCC(=O)N[C@@H](Cc4ccccc4)C(=O)N[C@@H](CCSC)C(=O)N[C@@H](CCCNC(=N)N)C(=O)N[C@@H](CCCCN)C(=O)N2)NC(=O)[C@H](CSSC[C@@H](C(=O)N[C@@H](CCCCN)C(=O)N[C@@H](Cc2ccc(O)cc2)C(=O)N[C@H](C(=O)N[C@@H](Cc2ccccc2)C(N)=O)C(C)C)NC(=O)[C@H](Cc2c[nH]c4ccccc24)NC(=O)[C@H](CCCCN)NC(=O)[C@H](Cc2cnc[nH]2)NC(=O)[C@H]([C@@H](C)O)NC(=O)[C@H](CCCNC(=N)N)NC(=O)[C@H](CO)NC3=O)NC(=O)[C@H](CCCCN)NC(=O)[C@H](CC(=O)O)NC(=O)[C@H](CC(N)=O)NC(=O)[C@H](Cc2c[nH]c3ccccc23)NC(=O)[C@@H]2CCCN2C1=O` (H-DCLGFMRKCIPWNDKCCRPNLVCSRTHKWCKYVF-NH2; disulfide 2-17, 9-23, 16-30), the values for the pIC50 in experiment [1] and in experiment [2] were 7.22 and less than 5.30, respectively.

Take `CC[C@H](C)[C@@H]1NC(=O)[C@@H]2CSSC[C@@H]3NC(=O)[C@H](C(C)C)NC(=O)[C@H](CC(C)C)NC(=O)[C@H](CC(N)=O)NC(=O)[C@@H]4CCCN4C(=O)[C@H](CCCNC(=N)N)NC(=O)[C@H](CSSC[C@H](NC(=O)[C@@H](N)CC(=O)O)C(=O)N[C@@H](CC(C)C)C(=O)NCC(=O)N[C@@H](Cc4ccccc4)C(=O)N[C@@H](CCSC)C(=O)N[C@@H](CCCNC(=N)N)C(=O)N[C@@H](CCCCN)C(=O)N2)NC(=O)[C@H](CSSC[C@@H](C(=O)N[C@@H](CCCCN)C(=O)N[C@@H](Cc2ccc(O)cc2)C(=O)N[C@H](C(=O)N[C@@H](Cc2ccccc2)C(N)=O)C(C)C)NC(=O)[C@H](Cc2c[nH]c4ccccc24)NC(=O)[C@H](CCCCN)NC(=O)[C@H](Cc2c[nH]cn2)NC(=O)[C@H]([C@@H](C)O)NC(=O)[C@H](CCCNC(=N)N)NC(=O)[C@H](CO)NC3=O)NC(=O)[C@H](CCCCN)NC(=O)[C@H](CC(=O)O)NC(=O)[C@H](CC(N)=O)NC(=O)[C@H](Cc2cccc3ccccc23)NC(=O)[C@@H]2CCCN2C1=O` (H-DCLGFMRKCIP[1Nal]NDKCCRPNLVCSRTHKWCKYVF-NH2; disulfide 2-17, 9-23, 16-30): the pIC50 is 7.00 in experiment [1] and less than 5.30 in experiment [2].

In the case of `CC[C@H](C)[C@@H]1NC(=O)[C@@H]2CSSC[C@@H]3NC(=O)[C@H](C(C)C)NC(=O)[C@H](CC(C)C)NC(=O)[C@H](CC(N)=O)NC(=O)[C@@H]4CCCN4C(=O)[C@H](CCCNC(=N)N)NC(=O)[C@H](CSSC[C@H](NC(=O)[C@@H](N)CC(=O)O)C(=O)N[C@@H](CC(C)C)C(=O)NCC(=O)N[C@@H](Cc4ccccc4)C(=O)N[C@@H](CCSC)C(=O)N[C@@H](CCCNC(=N)N)C(=O)N[C@@H](CCCCN)C(=O)N2)NC(=O)[C@H](CSSC[C@@H](C(=O)N[C@@H](CCCCN)C(=O)N[C@@H](Cc2ccc(O)cc2)C(=O)N[C@H](C(=O)N[C@@H](Cc2ccccc2)C(N)=O)C(C)C)NC(=O)[C@H](Cc2c[nH]c4ccccc24)NC(=O)[C@H](CCCCN)NC(=O)[C@H](Cc2cnc[nH]2)NC(=O)[C@H]([C@@H](C)O)NC(=O)[C@H](CCCNC(=N)N)NC(=O)[C@H](CO)NC3=O)NC(=O)[C@H](CCCCN)NC(=O)[C@H](CC(=O)O)NC(=O)[C@H](CC(N)=O)NC(=O)[C@H](CC(=O)O)NC(=O)[C@H](Cc2c[nH]c3ccccc23)NC1=O` (H-DCLGFMRKCIWDNDKCCRPNLVCSRTHKWCKYVF-NH2; disulfide 2-17, 9-23, 16-30), the pIC50 in experiment [1] was 7.10; in experiment [2] it was less than 5.30.

Broadly, the pIC50 is the negative decadic logarithm of the IC50, by convention in mol/L.

(Values after ChEMBL document CHEMBL3797186, “Single Residue Substitutions That Confer Voltage-Gated Sodium Ion Channel Subtype Selectivity in the NaV1.7 Inhibitory Peptide GpTx-1” (J Med Chem, 2016).)
